In one experiment the test system is MDA-MB-231. The experiment is described as follows: Induction of apoptosis in estrogen receptor negative human MDA231 cells at 20 uM after 24 hrs by TUNEL assay. Format: functional. The essentials: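 ER-negative MDA-231 breast cancer cells, treated 24 h at 20 μM. Apoptosis read by TUNEL staining with confocal microscopy as percent TUNEL-positive cells. Baseline apoptosis of untreated cells used for normalization. Mean ± standard error of three independent experiments.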

A further experiment deals with MCF7. Kind of experiment: Induction of apoptosis in estrogen receptor positive human MCF7 cells at 15 uM after 24 hrs by TUNEL assay. It counts as functional. The essentials:
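ER-positive MCF-7 breast cancer cells, exposed 24 h at 15 μM. Apoptotic cells scored by TUNEL labelling and confocal microscopy, expressed as percent TUNEL-positive, normalized against untreated baseline. Mean ± standard error from three independent experiments.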

Consider `CO[C@H](C(=O)[C@@H](O)[C@@H](C)O)[C@@H]1Cc2cc3cc(O[C@H]4C[C@@H](O[C@H]5C[C@@H](O)[C@H](O)[C@@H](C)O5)[C@H](O)[C@@H](C)O4)c(C)c(O)c3c(O)c2C(=O)[C@H]1O[C@H]1C[C@@H](O[C@H]2C[C@@H](O[C@H]3C[C@H](O)[C@H](O)[C@@H](C)O3)[C@@H](O)[C@@H](C)O2)[C@H](O)[C@@H](C)O1`, for which the Activity in the experiment with MDA-MB-231 is 63.6%; with MCF7, 64.8%.
As to `CO[C@H](C(=O)[C@@H](O)[C@@H](C)O)[C@@H]1Cc2cc3cc(O[C@H]4C[C@@H](O[C@H]5C[C@@H](O)[C@H](O)[C@@H](C)O5)[C@H](O)[C@@H](C)O4)c(C)c(O)c3c(O)c2C(=O)[C@H]1O[C@H]1C[C@@H](O[C@H]2C[C@@H](O[C@H]3C[C@](C)(O)[C@H](O)[C@@H](C)O3)[C@@H](O)[C@H](C)O2)[C@H](O)[C@@H](C)O1`, the Activity in the experiment with MDA-MB-231 is listed as 6.46%; in the experiment on MCF7 it was 3.9%.
The matching figures for `CO[C@H](C(=O)[C@@H](O)[C@@H](C)O)[C@@H]1Cc2cc3cc(O[C@H]4C[C@@H](O[C@H]5C[C@@H](O)[C@H](O)[C@@H](C)O5)[C@H](O)[C@@H](C)O4)c(C)c(O)c3c(O)c2C(=O)[C@H]1O[C@H]1C[C@@H](O[C@H]2C[C@](C)(O)[C@H](O)[C@@H](C)O2)[C@H](O)[C@@H](C)O1`: 7.29% and 50.3%.
The matching figures for `CO[C@H](C(=O)[C@@H](O)[C@@H](C)O)[C@@H]1Cc2cc3cc(O[C@H]4C[C@@H](O)[C@H](O)[C@@H](C)O4)c(C)c(O)c3c(O)c2C(=O)[C@H]1O[C@H]1C[C@@H](O[C@H]2C[C@@H](O[C@H]3C[C@](C)(O)[C@H](O)[C@@H](C)O3)[C@@H](O)[C@@H](C)O2)[C@H](O)[C@@H](C)O1`: 12.6% and 26.3%.

The values are drawn from ChEMBL document CHEMBL1144742, “Mithramycin analogues generated by combinatorial biosynthesis show improved bioactivity” (2008).
